Test results published in ChEMBL document CHEMBL4428067, “Drug Discovery against Psoriasis: Identification of a New Potent FMS-like Tyrosine Kinase 3 (FLT3) Inhibitor, 1-(4-((1H-Pyrazolo[3,4-d]pyrimidin-4-yl)oxy)-3-fluorophenyl)-3-(5-(tert-butyl)isoxazol-3-yl)urea, That Showed Potent Activity in a Psoriatic Animal Model” (J Med Chem, 2016).
Activity calls are given as the source filed them. No cut-off for these calls is given here.

Assays:
[1] = system: BMDC; test: Decrease in IL23 level in Balb/c mouse BMDCs at 10 nM treated on day 9 post 9 days of FLT3L-stimulation measured after 12 hrs by ELISA; format: functional, cell-based
Procedure, shortened: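 BALB/c bone marrow cells were plated at 1×10^6/ml in RPMI-1640 with 10% FCS, 10^-4 M 2-ME, pyruvate, antibiotics and FLT3L for 9 days. On day 9, compound in DMSO or 0.1% DMSO was added. After 12 h, supernatant IFN-γ and IL-23 were measured by ELISA. Three independent experiments.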

[2] = species: Mus musculus; test: Antipsoriatic activity in K14-VEGF transgenic mouse model of psoriasis assessed alleviation in lack of granular layer at 0.05% applied tropically over lesion for continuous 29 days by H and E staining method relative to vehicle control; format: functional, organism-based
Procedure, shortened: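 Homozygous K14-VEGF mice, 3–4 months old, with moderate to serious psoriasis; n=3 per group. Cream with 0.05% compound or vehicle cream smeared on lesions. Head and neck tissue sections taken after 29 days of treatment and HE-stained. Baker pathological score from 5 random fields, given as mean and SD. Epidermal thickness from 8 random fields, given as mean ± SEM.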

[3] = target: T1, Receptor-type tyrosine-protein kinase FLT3 (Mus musculus) (UniProt Q00342); test: (§1) Inhibition of FLT3 in Balb/c mouse BMDCs assessed as suppression of FLT3L-induced mDC formation measured as lower right quadrant cells level treated on day 9 post 9 days of FLT3L-stimulation measured after 24 hrs by CD11c PerCP and I-A/I-E (MHC class II) FITC staining based flow cytometric analysis (reference value: 3.49%); parameters: scale not given: the % may be the effect or the level left
T1 sequence (whole entry): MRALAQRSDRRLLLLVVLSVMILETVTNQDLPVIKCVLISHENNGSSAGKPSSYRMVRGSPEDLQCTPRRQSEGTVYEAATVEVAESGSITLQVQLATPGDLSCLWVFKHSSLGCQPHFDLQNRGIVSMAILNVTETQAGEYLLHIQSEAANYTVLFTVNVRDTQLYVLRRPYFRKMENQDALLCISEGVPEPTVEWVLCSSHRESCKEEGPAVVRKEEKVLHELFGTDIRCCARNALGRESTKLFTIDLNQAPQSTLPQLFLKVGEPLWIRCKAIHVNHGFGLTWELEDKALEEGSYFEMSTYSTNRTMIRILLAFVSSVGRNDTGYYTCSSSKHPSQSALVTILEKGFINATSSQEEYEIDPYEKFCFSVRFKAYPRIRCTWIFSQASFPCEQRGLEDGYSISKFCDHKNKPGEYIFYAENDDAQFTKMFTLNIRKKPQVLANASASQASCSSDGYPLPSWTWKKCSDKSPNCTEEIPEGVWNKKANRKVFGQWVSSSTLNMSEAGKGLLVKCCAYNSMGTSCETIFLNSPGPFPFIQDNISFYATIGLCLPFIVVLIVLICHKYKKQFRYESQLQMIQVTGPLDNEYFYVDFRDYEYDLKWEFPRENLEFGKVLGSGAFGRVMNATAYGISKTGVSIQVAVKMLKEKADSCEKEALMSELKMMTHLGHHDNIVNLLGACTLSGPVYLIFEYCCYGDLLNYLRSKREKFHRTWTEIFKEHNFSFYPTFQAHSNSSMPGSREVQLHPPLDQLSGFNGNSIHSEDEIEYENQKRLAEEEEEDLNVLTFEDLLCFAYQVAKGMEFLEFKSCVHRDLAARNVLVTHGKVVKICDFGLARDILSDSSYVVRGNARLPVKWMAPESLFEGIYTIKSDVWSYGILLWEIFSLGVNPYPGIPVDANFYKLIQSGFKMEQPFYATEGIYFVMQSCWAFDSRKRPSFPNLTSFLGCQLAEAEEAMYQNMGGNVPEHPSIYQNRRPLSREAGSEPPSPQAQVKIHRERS
Procedure, shortened: (§2)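 BALB/c bone marrow cells were cultured at 1×10^6/ml with FLT3L in supplemented RPMI-1640 for 9 days. Compound in DMSO or 0.1% DMSO was added on day 9 for 24 h. Cells were stained for 30 min with CD11c PerCP plus B220 FITC (pDC: CD11c+ B220+) or MHC II FITC (mDC: CD11c+ MHC II+), then analysed by flow cytometry. Three independent experiments.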

[4] = species: Mus musculus; test: Antipsoriatic activity in K14-VEGF transgenic mouse model of psoriasis assessed as lower left quadrant FLT3+/CD11c+/MHC-II+ mDC cells in psoriatic plaque lesion at 0.05% applied tropically over lesion for continuous 29 days by flow cytometric analysis (reference value: 0%)
[5] = species: Mus musculus; test: Antipsoriatic activity in K14-VEGF transgenic mouse model of psoriasis assessed as decrease in STAT3 phosphorylation in psoriatic lesion at 0.05% applied tropically over lesion for continuous 29 days by immunohistochemical analysis relative to vehicle control; format: functional; parameters: scale not given: the % may be the effect or the level left
Procedure, shortened: (§3)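 K14-VEGF mice were treated topically with 0.05% cream or vehicle for 29 days, n=3 per group. Ear skin was paraffin-embedded, cut into 4-µm sections and immunostained. Staining was quantified in 5 random fields, reported as mean ± SD.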

[6] = target: T1, Receptor-type tyrosine-protein kinase FLT3 (Mus musculus); test: as §1, with “left” for “right”, “43.7%)” for “3.49%)”; parameters: scale not given: the % may be the effect or the level left; procedure, shortened: as §2
[7] = species: Mus musculus; test: Antipsoriatic activity in K14-VEGF transgenic mouse model of psoriasis assessed as upper left quadrant DC cells expressing FLT3 and CD11c in psoriatic plaque lesion at 0.05% applied tropically over lesion for continuous 29 days by flow cytometric analysis (reference value: 8.83%); format: functional
[8] = species: Mus musculus; test: Antipsoriatic activity in K14-VEGF transgenic mouse model of psoriasis assessed as decrease in CD8 expression in psoriatic lesion at 0.05% applied tropically over lesion for continuous 29 days by immunohistochemical analysis relative to vehicle control; format: functional; parameters: scale not given: the % may be the effect or the level left; procedure, shortened: as §3
[9] = species: Mus musculus; test: Antipsoriatic activity in K14-VEGF transgenic mouse model of psoriasis assessed as lower left quadrant FLT3+/CD11c+/B220+ pDC cells in psoriatic plaque lesion at 0.05% applied tropically over lesion for continuous 29 days by flow cytometric analysis (reference value: 63.7%)
[10] = species: Mus musculus; test: Antipsoriatic activity in K14-VEGF transgenic mouse model of psoriasis assessed as decrease in Th17 cell formation in lymph node at 0.05% applied tropically over lesion for 29 days by flow cytometric analysis relative to vehicle-treated control; format: functional, organism-based
Procedure, shortened: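 K14-VEGF mice were treated topically for 29 days with 0.05% cream or vehicle. Lymph node cells were surface-stained with anti-CD4 PE, then fixed and permeabilised. They were stained with FITC anti-IL-17 and analysed by flow cytometry, three mice, mean ± SD.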

[11] = target: T1, Receptor-type tyrosine-protein kinase FLT3 (Mus musculus); test: as §1, with “pDC” for “mDC”, “CD45R/B220” for “I-A/I-E (MHC class II)”, “2.8%)” for “3.49%)”; parameters: scale not given: the % may be the effect or the level left; procedure, shortened: as §2
[12] = species: Mus musculus; test: Downregulation of IL17 expression in K14-VEGF transgenic mouse model of psoriasis at 0.05% applied tropically over lesion for 29 days by ELISA; format: functional, organism-based
Procedure, shortened: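 K14-VEGF mice were treated for 29 days with 0.05% cream or vehicle, n=3 each. At termination, blood was held at 4 °C for 12 h and then centrifuged. Plasma IFN-γ and IL-17 were measured by ELISA, mean ± SD.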

Activity [3]: 5.15%
Activity [6]: 54.7%
Activity [11]: 4.63%
SMILES: CC(C)(C)c1cc(NC(=O)Nc2ccc(Oc3ncnc4[nH]ncc34)c(F)c2)no1
inhibition [1]: Active
Activity [2]: Active
Activity [4]: 0%
Activity [5]: 64%
Activity [7]: 5.18%
Activity [8]: 79%
Activity [9]: 89.9%
Activity [10]: Active
Activity [12]: Active
